Series [1] relates to MM1.S. Briefly: Induction of apoptosis in human MM1S cells assessed as early apoptotic cells at 40 nM after 48 hrs by Annexin V-FITC/propidium iodide staining-based flow cytometric analysis (reference value: 0.38%). Type of series: functional. (In flow cytometry, cells or beads pass a laser one at a time.)
The nature of series [2]: Toxicity against NOD/SCID mouse xenografted with human MM1S cells assessed as mouse survival at 20 mg/kg, iv administered every 2 days for 5 days. The conditions noted are these: in vivo. Type of series: organism-based. The method, boiled down:
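Female NOD/SCID mice, 5-6 weeks old, received 10^7 MM1S cells in 100 μL serum-free RPMI 1640 s.c. into the right flank. At 100-200 mm3 tumours they were randomised, 6 mice per group. Tumours were measured by caliper every 2 days. At the end, tumours were excised and weighed. Survivors are reported per group.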
Background: In xenograft studies the graft and the host belong to different species.

The subject of series [3] is MV4-11. Briefly: Cell cycle arrest in human MV4-11 cells assessed as accumulation at G2/M phase at 1.25 nM after 24 hrs by propidium iodide/RNase staining-based FACS analysis (reference value: 18.79%). Type of series: functional.
The subject of series [4] is MV4-11. Briefly: Induction of apoptosis in human MV4-11 cells assessed as viable cells at 160 nM after 48 hrs by Annexin V-FITC/propidium iodide staining-based flow cytometric analysis (reference value: 84.1%). Type of series: functional. Conditions: MV4-11, 48 h, read-out: Activity.
The test system of series [5] is MM1.S. The experiment in a line: Induction of apoptosis in human MM1S cells assessed as late apoptotic cells at 10 nM after 48 hrs by Annexin V-FITC/propidium iodide staining-based flow cytometric analysis (reference value: 0.42%). Type of series: functional.
Series [6] relates to MM1.S. Briefly: Cell cycle arrest in human MM1S cells assessed as accumulation at G0/G1 phase at 5 nM after 24 hrs by propidium iodide/RNase staining-based FACS analysis (reference value: 49.22%). Type of series: functional.
Series [7] has as its system MM1.S. The experiment in a line: Induction of apoptosis in human MM1S cells assessed as necrotic cells at 20 nM after 48 hrs by Annexin V-FITC/propidium iodide staining-based flow cytometric analysis (reference value: 0.32%). Type of series: functional.
For series [8], the system named is MV4-11. Briefly: Antitumor activity against human MV4-11 cells xenografted in NOD/SCID mouse assessed as tumor growth inhibition at 10 mg/kg, iv administered every 2 days for 6 days and measured every 2 days post last dose by caliper method relative to control. Type of series: functional. Conditions: MV4-11, iv, read-out: TGI. The method, boiled down: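 Female NOD/SCID mice aged 5-6 weeks received 10^7 MV4-11 cells in 100 μL serum-free IMDM s.c. into the right flank. At 100-200 mm3 the mice were randomized, 6 per group. Dosing was i.v. at 10 mg/kg every 2 days, in saline with 2.5% DMSO and 10% cyclodextrin at pH 9. Tumours were measured by caliper every 2 days, with volume = length × width² × 0.5, and were weighed at sacrifice.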

Series [9] concerns MM1.S. Briefly: Cell cycle arrest in human MM1S cells assessed as accumulation at S phase at 5 nM after 24 hrs by propidium iodide/RNase staining-based FACS analysis (reference value: 24.49%). Type of series: functional.
Series [10] addresses Serine/threonine-protein kinase mTOR (Homo sapiens, UniProt P42345). The experiment in a line: Inhibition of mTOR in human MV4-11 cells assessed as decrease in 4EBP1 phosphorylation at ser 65 residues at 0.01 to 10 uM after 24 hrs by Western blot analysis. Type of series: cell-based. In short, it runs like this:
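Treatment of MV4-11 cells lasted 24 h at 0.01, 0.1, 1 and 10 μM. Lysis in RIPA buffer and BCA quantitation, then 30 μg protein by SDS-PAGE, PVDF transfer, 5% milk block, primary antibody overnight at 4 °C, HRP secondary 1 h and ECL detection. p-p70S6K (T389), p-4EBP1 (S65), p-Akt (S473) and p-ERK were probed.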

Series [11] relates to MV4-11. The experiment in a line: Induction of apoptosis in human MV4-11 cells assessed as early apoptotic cells at 40 nM after 48 hrs by Annexin V-FITC/propidium iodide staining-based flow cytometric analysis (reference value: 10.7%). Type of series: functional.
Series [12] relates to MM1.S. Briefly: Cell cycle arrest in human MM1S cells assessed as accumulation at G2/M phase at 10 nM after 24 hrs by propidium iodide/RNase staining-based FACS analysis (reference value: 26.29%). Type of series: functional.
For series [13], the system named is MM1.S. Briefly: Cell cycle arrest in human MM1S cells assessed as accumulation at S phase at 10 nM after 24 hrs by propidium iodide/RNase staining-based FACS analysis (reference value: 24.49%). Type of series: functional.
The subject of series [14] is MM1.S. The experiment in a line: Induction of apoptosis in human MM1S cells assessed as late apoptotic cells at 20 nM after 48 hrs by Annexin V-FITC/propidium iodide staining-based flow cytometric analysis (reference value: 0.42%). Type of series: functional.
Series [15] relates to MM1.S. Briefly: Antitumor activity against human MM1S cells xenografted in NOD/SCID mouse assessed as tumor growth inhibition at 10 mg/kg, iv administered every 2 days for 5 days and measured every 2 days post last dose by caliper method relative to control. Type of series: functional. Conditions: read-out: TGI. In short, it runs like this:
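MM1S xenografts were made with 10^7 cells in 100 μL serum-free RPMI 1640, injected s.c. into the right flank of female NOD/SCID mice aged 5-6 weeks. Mice were randomized at 100-200 mm3, 6 per group. Dosing was i.v. every 2 days in saline with 2.5% DMSO and 10% cyclodextrin at pH 9. Tumours were measured by caliper every 2 days (volume = length × width² × 0.5) and weighed at the end.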

The target in a further series is Histone deacetylase 2 (Homo sapiens, UniProt Q92769). Briefly: Inhibition of recombinant full length human HDAC2 expressed in baculovirus expression system using Ac-peptide-AMC as substrate preincubated for 15 mins followed by substrate addition and measured after 1 hr by fluorescence assay.
The subject of series [16] is MV4-11. The experiment in a line: Cell cycle arrest in human MV4-11 cells assessed as accumulation at G2/M phase at 10 nM after 24 hrs by propidium iodide/RNase staining-based FACS analysis (reference value: 18.79%). Type of series: functional.
Series [17] deals with MV4-11. Briefly: Induction of apoptosis in human MV4-11 cells assessed as late apoptotic cells at 40 nM after 48 hrs by Annexin V-FITC/propidium iodide staining-based flow cytometric analysis (reference value: 5.03%). Type of series: functional.
Series [18] addresses Protein deacetylase HDAC6 (Homo sapiens, UniProt Q9UBN7). Briefly: Inhibition of recombinant full length HDAC6 (unknown origin) using Ac-peptide-AMC as substrate preincubated for 15 mins followed by substrate addition and measured after 1 hr by fluorescence assay.
The next series deals with Histone deacetylase 1 (Homo sapiens, UniProt Q13547). The experiment in a line: Inhibition of recombinant full length HDAC1 (unknown origin) using Ac-peptide-AMC as substrate preincubated for 15 mins followed by substrate addition and measured after 1 hr by fluorescence assay.
For series [19], the system named is MM1.S. Briefly: Induction of apoptosis in human MM1S cells assessed as viable cells at 20 nM after 48 hrs by Annexin V-FITC/propidium iodide staining-based flow cytometric analysis (reference value: 98.9%). Type of series: functional. The conditions noted are these: read-out: Activity.
In a further series the target is Histone deacetylase 4 (Homo sapiens, UniProt P56524). The experiment in a line: Inhibition of recombinant full length human HDAC4 expressed in baculovirus infected sf9 cells using Ac-peptide-AMC as substrate preincubated for 15 mins followed by substrate addition and measured after 1 hr by fluorescence assay.
Series [20] deals with MV4-11. The experiment in a line: Induction of apoptosis in human MV4-11 cells assessed as viable cells at 80 nM after 48 hrs by Annexin V-FITC/propidium iodide staining-based flow cytometric analysis (reference value: 84.1%). Type of series: functional. Conditions: MV4-11, 48 h, read-out: Activity.

This is an account of results in ChEMBL document CHEMBL4411315, “Discovery of Novel Dual Histone Deacetylase and Mammalian Target of Rapamycin Target Inhibitors as a Promising Strategy for Cancer Therapy” (J Med Chem, 2019).

Activity calls are given as the source filed them. The calls are words filed in the database; no cut-off is given here.

Protein deacetylase HDAC6, sequence (Q9UBN7 whole entry): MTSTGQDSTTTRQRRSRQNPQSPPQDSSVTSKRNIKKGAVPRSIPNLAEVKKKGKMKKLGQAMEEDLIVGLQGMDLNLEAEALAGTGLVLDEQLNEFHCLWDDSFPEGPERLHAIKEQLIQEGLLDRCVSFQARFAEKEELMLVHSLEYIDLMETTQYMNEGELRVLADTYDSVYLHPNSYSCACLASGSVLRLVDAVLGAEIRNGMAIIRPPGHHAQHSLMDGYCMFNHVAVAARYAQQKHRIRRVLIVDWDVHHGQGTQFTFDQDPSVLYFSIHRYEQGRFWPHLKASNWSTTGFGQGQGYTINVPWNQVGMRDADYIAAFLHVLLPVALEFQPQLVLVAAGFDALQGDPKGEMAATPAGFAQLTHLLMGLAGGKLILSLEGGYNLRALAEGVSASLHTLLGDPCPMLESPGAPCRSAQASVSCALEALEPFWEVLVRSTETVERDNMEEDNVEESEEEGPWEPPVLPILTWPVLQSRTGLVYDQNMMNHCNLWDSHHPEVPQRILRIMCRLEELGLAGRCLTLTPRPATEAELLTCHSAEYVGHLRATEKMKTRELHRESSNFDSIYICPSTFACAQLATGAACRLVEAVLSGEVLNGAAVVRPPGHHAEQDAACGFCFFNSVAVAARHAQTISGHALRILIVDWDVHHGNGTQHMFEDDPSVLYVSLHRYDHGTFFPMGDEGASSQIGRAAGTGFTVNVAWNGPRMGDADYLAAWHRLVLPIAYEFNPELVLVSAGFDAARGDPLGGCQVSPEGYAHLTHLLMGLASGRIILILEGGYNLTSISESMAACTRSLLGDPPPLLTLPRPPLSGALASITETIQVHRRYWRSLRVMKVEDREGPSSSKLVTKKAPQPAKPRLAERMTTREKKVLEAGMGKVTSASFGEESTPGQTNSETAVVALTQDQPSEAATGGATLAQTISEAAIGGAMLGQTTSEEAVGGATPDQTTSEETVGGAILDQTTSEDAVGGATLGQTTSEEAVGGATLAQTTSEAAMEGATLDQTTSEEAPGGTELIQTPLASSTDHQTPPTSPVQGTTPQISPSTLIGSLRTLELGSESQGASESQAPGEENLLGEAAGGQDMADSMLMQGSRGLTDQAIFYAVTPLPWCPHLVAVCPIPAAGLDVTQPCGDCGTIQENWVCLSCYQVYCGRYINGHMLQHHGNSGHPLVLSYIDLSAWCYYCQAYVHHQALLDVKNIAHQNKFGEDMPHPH
Histone deacetylase 4, sequence (P56524 whole entry): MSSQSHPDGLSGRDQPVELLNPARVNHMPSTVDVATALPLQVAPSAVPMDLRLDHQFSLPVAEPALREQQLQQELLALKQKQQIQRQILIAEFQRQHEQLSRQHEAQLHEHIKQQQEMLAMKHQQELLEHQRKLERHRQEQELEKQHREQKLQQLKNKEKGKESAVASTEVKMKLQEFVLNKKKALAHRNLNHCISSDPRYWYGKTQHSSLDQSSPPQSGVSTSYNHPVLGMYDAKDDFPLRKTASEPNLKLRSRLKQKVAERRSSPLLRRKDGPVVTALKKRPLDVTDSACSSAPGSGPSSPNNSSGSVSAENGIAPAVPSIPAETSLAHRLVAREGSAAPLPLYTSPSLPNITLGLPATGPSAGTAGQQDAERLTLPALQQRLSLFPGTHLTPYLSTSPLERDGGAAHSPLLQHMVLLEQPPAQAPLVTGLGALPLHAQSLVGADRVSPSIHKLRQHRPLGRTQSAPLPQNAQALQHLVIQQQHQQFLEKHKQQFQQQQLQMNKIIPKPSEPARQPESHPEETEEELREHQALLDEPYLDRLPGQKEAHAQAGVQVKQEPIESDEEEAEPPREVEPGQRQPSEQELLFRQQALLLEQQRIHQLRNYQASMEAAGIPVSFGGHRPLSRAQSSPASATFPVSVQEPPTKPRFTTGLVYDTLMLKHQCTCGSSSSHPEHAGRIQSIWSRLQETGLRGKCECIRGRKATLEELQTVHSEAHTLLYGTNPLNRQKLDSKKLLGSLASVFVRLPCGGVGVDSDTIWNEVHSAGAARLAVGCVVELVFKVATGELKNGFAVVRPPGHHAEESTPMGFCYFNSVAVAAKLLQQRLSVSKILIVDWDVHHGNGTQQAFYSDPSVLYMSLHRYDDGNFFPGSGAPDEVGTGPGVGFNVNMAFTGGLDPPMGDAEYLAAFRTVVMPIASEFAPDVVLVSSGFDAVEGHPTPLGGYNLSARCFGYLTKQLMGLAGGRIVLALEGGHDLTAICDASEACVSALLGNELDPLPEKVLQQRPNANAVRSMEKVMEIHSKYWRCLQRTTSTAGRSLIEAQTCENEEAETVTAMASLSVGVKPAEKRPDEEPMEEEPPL
Histone deacetylase 1, sequence (Q13547 whole entry): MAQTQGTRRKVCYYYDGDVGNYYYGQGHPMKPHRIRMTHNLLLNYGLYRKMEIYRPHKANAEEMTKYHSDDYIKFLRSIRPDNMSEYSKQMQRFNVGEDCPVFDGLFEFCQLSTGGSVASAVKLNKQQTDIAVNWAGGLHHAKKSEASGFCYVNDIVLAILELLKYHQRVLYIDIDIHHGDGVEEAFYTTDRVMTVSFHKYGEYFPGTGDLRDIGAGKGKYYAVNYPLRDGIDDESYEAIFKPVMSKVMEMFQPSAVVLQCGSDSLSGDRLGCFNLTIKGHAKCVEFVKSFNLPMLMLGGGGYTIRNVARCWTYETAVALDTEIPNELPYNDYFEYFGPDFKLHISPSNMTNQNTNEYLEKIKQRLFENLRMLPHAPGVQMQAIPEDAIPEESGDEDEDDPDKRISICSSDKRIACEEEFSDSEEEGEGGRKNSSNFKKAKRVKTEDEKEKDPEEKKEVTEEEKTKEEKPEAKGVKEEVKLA
Histone deacetylase 2, sequence (Q92769 whole entry): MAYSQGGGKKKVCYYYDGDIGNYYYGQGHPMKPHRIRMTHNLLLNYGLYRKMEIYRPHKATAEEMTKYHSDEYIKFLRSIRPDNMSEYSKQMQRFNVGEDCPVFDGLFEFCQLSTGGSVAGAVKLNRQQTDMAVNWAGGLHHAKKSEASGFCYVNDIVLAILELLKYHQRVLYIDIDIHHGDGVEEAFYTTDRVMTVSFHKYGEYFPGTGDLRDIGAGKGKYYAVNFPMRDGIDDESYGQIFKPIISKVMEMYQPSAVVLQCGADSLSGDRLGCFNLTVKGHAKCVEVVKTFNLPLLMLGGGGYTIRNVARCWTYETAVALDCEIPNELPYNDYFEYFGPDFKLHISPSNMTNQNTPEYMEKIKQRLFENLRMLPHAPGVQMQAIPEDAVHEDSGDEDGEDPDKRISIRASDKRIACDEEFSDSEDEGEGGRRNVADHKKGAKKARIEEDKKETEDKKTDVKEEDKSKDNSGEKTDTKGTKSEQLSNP

Broadly, the IC50 is the concentration at which inhibition is half-maximal. As for `C[C@@H]1CN(C(=O)Nc2ccc(-c3nc(N4CCOCC4)c4cnn(CCCCCCC(=O)NO)c4n3)cc2)CCO1`, the Activity in the series on MM1.S [1] is given as 4.81%; in series [2], “Non-Toxic”; with MV4-11 [3] it was 18.99%; in the series with MM1.S [5] it was 1.49%; in the series on MM1.S [6], 57.95%; in the series on MM1.S [7], 1.05%. Also, the Activity is recorded as 17.65% with MM1.S [9]; 37.4% with MV4-11 [11]; 20.43% in the series with MM1.S [12]; 12.6% with MM1.S [13]; 4.78% with MM1.S [14]; 11.11% in the series on MV4-11 [16]. For the same compound, the Activity with MV4-11 [17] amounted to 57.6%. Also, in the series on MV4-11 [4], the viability at 0.16 µM was found to be 2.29%. For the same compound, the figures for the inhibition in vivo at 10 mg/kg in the series with MV4-11 [8] and with MM1.S [15] were 53.1% and 48.1%, respectively. Besides, in [10], the inhibition entry is “Active”. The IC50 was 0.61 nM at Histone deacetylase 2, 1.8 nM in series [18], 0.19 nM at Histone deacetylase 1 and greater than 1000 nM on Histone deacetylase 4. Moreover, the viability at 0.02 µM in the series with MM1.S [19] worked out at 92.6%. The viability at 0.08 µM in the series on MV4-11 [20] came to 4.09%.
